Test results from ChEMBL document CHEMBL3399931, “Reversible and irreversible small molecule inhibitors of monoamine oxidase B (MAO-B) investigated by biophysical techniques” (Bioorg Med Chem, 2015).

Assays:
[1] = target: T1, Amine oxidase [flavin-containing] B (Rattus norvegicus, UniProt P19643); assay: Reversible inhibition of MAO-B in rat whole brain homogenate assessed as recovered activity at 100 times IC50 incubated for 60 mins followed by 6 washes by Amplex Red assay; type: tissue-based; parameters: scale not given: the % may be the effect or the level left; details: 1 h
T1 sequence (P19643 whole entry): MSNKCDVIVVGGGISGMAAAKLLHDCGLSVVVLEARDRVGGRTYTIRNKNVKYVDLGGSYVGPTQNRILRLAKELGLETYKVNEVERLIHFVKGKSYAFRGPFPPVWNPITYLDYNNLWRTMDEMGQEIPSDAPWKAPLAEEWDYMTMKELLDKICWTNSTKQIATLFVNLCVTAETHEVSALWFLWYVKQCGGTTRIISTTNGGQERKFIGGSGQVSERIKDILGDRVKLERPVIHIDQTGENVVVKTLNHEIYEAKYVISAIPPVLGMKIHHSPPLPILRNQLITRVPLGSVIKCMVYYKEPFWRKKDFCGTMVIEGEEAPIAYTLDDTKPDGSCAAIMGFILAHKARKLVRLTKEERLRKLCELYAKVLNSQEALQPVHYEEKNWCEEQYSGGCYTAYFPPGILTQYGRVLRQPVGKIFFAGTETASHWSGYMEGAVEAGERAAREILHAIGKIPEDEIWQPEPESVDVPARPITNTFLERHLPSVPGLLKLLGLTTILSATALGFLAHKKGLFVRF

[2] = target: T1, Amine oxidase [flavin-containing] B; assay: Reversible inhibition of MAO-B in rat whole brain homogenate assessed as recovered activity at 100 times IC50 incubated for 60 mins followed by 3 washes by Amplex Red assay; type: tissue-based; parameters: scale not given: the % may be the effect or the level left; details: 1 h
[3] = target: T1, Amine oxidase [flavin-containing] B; assay: Inhibition of MAO-B in rat whole brain homogenate; type: tissue-based
Procedure, shortened: (§1)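 Insoluble fraction of rat brain lysate was assayed with the non-selective MAO-Glo substrate. Dose–response curves were run against a matrix of fixed concentrations of an MAO-A-selective inhibitor (0.06–200 nM) and an MAO-B-selective inhibitor (0.05–50,000 nM), so that each isoform's contribution could be separated.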

[4] = target: T2, Amine oxidase [flavin-containing] A (Rattus norvegicus, UniProt P21396); assay: Inhibition of MAO-A in rat whole brain homogenate; type: tissue-based; procedure, shortened: as §1
T2 sequence (P21396 whole entry): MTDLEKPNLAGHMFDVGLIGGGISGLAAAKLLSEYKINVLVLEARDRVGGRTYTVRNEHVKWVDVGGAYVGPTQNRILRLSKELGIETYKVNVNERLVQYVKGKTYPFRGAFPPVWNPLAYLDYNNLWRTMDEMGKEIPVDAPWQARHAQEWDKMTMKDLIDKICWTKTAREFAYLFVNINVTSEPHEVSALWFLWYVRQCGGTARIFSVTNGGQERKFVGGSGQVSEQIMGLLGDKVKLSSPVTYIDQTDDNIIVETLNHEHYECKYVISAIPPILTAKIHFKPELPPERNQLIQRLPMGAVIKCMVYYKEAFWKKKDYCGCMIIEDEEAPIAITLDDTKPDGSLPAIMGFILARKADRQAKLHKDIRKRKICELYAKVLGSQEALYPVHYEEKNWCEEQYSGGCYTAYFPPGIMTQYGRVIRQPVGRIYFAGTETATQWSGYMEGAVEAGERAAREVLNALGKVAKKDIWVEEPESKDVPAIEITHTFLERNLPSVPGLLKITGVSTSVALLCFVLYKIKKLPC

[5] = target: T3, Amine oxidase [flavin-containing] B (Homo sapiens, UniProt P27338); assay: Inhibition of human recombinant soluble MAO-B assessed as change in melting temperature at 100 uM after 20 mins by SYPRO orange staining-based fluorescence assay
T3 sequence (P27338 whole entry): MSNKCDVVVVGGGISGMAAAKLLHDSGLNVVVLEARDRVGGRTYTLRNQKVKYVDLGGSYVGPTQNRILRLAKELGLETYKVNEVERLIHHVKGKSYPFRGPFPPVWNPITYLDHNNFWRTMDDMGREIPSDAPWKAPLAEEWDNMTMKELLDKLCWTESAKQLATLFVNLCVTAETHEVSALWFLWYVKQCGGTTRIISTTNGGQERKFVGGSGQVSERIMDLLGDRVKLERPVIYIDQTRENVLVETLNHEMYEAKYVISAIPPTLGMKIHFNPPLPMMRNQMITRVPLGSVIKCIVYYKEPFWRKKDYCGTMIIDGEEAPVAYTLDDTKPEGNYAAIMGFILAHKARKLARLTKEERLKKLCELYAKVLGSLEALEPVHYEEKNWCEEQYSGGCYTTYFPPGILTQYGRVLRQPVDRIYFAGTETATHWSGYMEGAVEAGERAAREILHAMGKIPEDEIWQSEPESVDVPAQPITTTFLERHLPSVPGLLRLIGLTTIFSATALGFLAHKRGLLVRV
Procedure, shortened: (§2)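 It was preincubated with serial compound dilutions (0.5–10 µM or 1.7–100 µM) for 20 min at 4 °C in 10% DMSO. 1x SYPRO orange was then added and samples ramped 25–80 °C at 1 °C/s. Boltzmann Tm was taken from the ~50–70 °C region, and ΔTm = Tm(compound) − Tm(DMSO only).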

[6] = target: T3, Amine oxidase [flavin-containing] B; assay: Inhibition of human recombinant soluble MAO-B assessed as change in melting temperature at 10 uM after 20 mins by SYPRO orange staining-based fluorescence assay
[7] = target: T3, Amine oxidase [flavin-containing] B; assay: Inhibition of human recombinant microsomal MAO-B expressed in Pichia pastoris incubated for 30 mins prior to substrate addition measured after 60 mins by MAO-Glo assay
[8] = target: T3, Amine oxidase [flavin-containing] B; assay: Inhibition of human recombinant soluble MAO-B assessed as thermal shift after 20 mins by SYPRO orange staining-based fluorescence assay; procedure, shortened: as §2
[9] = target: T3, Amine oxidase [flavin-containing] B; assay: Inhibition of human recombinant soluble MAO-B expressed in Pichia pastoris incubated for 30 mins prior to substrate addition measured after 60 mins by MAO-Glo assay

C[C@H](NCc1ccc(OCc2cccc(F)c2)cc1)C(N)=O [SAFINAMIDE]
Activity [1]: 100% | Activity [2]: 31%

C#CCN(C)[C@H](C)Cc1ccccc1 [SELEGILINE]
INH [3]: < 200 nM | INH [4]: 781 nM

Cn1c(=O)c2c(nc(/C=C/c3cccc(Cl)c3)n2C)n(C)c1=O
Activity [5]: Not Active

NCCNC(=O)c1ccc(Cl)cn1 [LAZABEMIDE]
deltaTm [5]: 7 °C | Activity [1]: 100% | Activity [2]: 74%

CCc1ccc(CCOc2ccc(CC3SC(=O)NC3=O)cc2)nc1 (stereo unspecified) [PIOGLITAZONE]
deltaTm [5]: 2.5 °C

N[C@@H]1C[C@H]1c1ccccc1.N[C@H]1C[C@@H]1c1ccccc1 (relative stereo) [TRANYLCYPROMINE]
Activity [5]: Not Active

C#CCN[C@@H]1CCc2ccccc21 [RASAGILINE]
deltaTm [6]: 14.6 °C

C#CCN(C)Cc1ccccc1 [PARGYLINE]
deltaTm [6]: 12.3 °C

NCCNC(=O)c1ccc(Cl)cc1
deltaTm [5]: 4.5 °C | Ki [7]: 997 nM | EC50 [8]: 29000 nM | Ki [9]: 32.2 nM
